Results on 25 molecules are retold here after ChEMBL document CHEMBL3745688, “Discovery of novel hybrids of diaryl-1,2,4-triazoles and caffeic acid as dual inhibitors of cyclooxygenase-2 and 5-lipoxygenase for cancer therapy” (Eur J Med Chem, 2016).

Where only a bound is given, the exact number is not on record here.

Experiment [1] addresses T1, Prostaglandin G/H synthase 2 (Rattus norvegicus, UniProt P35355).
T1 sequence (P35355 whole entry): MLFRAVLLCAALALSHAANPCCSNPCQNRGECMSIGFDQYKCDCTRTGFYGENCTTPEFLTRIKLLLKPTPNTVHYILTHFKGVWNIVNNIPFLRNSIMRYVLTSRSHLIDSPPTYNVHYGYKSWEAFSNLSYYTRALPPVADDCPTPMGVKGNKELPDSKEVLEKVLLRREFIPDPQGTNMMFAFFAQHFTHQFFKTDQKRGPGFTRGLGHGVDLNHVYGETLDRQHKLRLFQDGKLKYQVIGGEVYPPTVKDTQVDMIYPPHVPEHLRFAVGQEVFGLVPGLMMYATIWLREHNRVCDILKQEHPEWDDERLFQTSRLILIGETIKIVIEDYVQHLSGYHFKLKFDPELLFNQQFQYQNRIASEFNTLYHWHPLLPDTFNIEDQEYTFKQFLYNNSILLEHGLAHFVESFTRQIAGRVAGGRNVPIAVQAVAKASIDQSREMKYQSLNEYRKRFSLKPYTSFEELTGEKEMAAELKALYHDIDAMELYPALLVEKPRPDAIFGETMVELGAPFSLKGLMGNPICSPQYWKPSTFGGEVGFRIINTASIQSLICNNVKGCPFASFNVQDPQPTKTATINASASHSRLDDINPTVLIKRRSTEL
The experiment can be described thus: Inhibition of COX2 in rat abdominal macrophages assessed as PGE2 production pretreated for 30 mins followed by addition of 10 uM arachidonic acid as substrate for 20 mins by EIA.

Experiment [2] addresses T2, Polyunsaturated fatty acid 5-lipoxygenase (Rattus norvegicus, UniProt P12527).
T2 sequence (P12527 whole entry): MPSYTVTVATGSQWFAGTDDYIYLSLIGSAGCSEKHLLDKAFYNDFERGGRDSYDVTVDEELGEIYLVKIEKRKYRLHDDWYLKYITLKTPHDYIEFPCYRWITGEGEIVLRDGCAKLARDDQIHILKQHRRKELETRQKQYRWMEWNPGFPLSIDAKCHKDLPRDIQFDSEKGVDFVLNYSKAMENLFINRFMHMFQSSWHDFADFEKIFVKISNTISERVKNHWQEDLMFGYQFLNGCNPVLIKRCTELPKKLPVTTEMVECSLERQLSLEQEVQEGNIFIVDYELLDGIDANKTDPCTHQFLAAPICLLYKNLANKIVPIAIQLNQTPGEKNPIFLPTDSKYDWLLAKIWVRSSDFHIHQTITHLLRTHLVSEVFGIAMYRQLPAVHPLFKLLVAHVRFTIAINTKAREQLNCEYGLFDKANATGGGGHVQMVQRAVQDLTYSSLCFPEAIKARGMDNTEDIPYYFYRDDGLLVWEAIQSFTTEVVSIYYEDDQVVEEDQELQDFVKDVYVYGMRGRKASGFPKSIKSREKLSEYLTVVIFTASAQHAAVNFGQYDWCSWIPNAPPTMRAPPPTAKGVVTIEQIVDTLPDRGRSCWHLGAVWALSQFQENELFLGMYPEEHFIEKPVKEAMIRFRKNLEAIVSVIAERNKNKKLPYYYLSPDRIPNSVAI
The experiment in a line: Inhibition of 5-LOX in Sprague-Dawley rat leukocytes assessed as A23187 stimulated LTB4 production pretreated for 30 mins followed by addition of A23187 for 30 mins by EIA. In kind it is cell-based. The procedure, abridged:
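Rat peritoneal leukocytes collected from Sprague-Dawley rats primed i.p. with 0.2% glycogen (20 mL/kg). Cells in Hanks solution plated at 1.0×10^6/well and held 10 min at 37 °C. Pretreated 30 min with L-cysteine (10 mM), indomethacin (1 mg/L) and compound or DMSO. A23187 added for 30 min. LTB4 in the clarified supernatant measured by EIA; % inhibition from OD; IC50 by Bliss method.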

Experiment [3] relates to A549. The experiment in a line: Antiproliferative activity against human A549 cells after 72 hrs by MTT assay. The class given is functional, cell-based. Conditions: A549, 72 h. The procedure, abridged: (§1)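 Cells seeded at 5×10^4/well, grown 24 h at 37 °C in 5% CO₂, then exposed to compounds dissolved in DMSO at a range of concentrations for 72 h. MTT (5 mg/mL in PBS) added for 4 h, then OD read at 570 nm. IC50 taken from dose-response curves, mean ± S.D. of three independent experiments.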
(Tetrazolium assays rely on reduction of a dye to a coloured formazan, in cell work by metabolically active cells.)

Experiment [4] is described as follows: Antiproliferative activity against human Caco2 cells after 72 hrs by MTT assay. The class given is functional, cell-based. Conditions: Caco-2, 72 h. Summed up:
as §1

The nature of experiment [5]: Antiproliferative activity against human PC3 cells after 72 hrs by MTT assay. Conditions: PC-3, 72 h. The class given is functional, cell-based. The procedure, abridged: as §1
Experiment [6] can be described thus: Antiproliferative activity against mouse B16F10 cells after 72 hrs by MTT assay. In kind it is functional, cell-based. Conditions: B16-F10, 72 h. The procedure, abridged: as §1

By IC50 is commonly meant the concentration that gives 50% inhibition.

For the molecule `CC(=O)Oc1ccc(/C=C/C(=O)NCCSc2nc(-c3ccc(S(N)(=O)=O)cc3)n(-c3ccc(Br)cc3)n2)cc1OC(C)=O`, the half-inhibitory concentration (IC50) in experiment [1] came to 0.18 µM; in experiment [2] it was 0.99 µM; in experiment [3], 18.7 µM; in experiment [4], 16.7 µM; in experiment [5] it was 17 µM; in experiment [6] it was 15.2 µM.

`COc1cc(/C=C/C(=O)OCCSc2nc(-c3ccc(S(C)(=O)=O)cc3)n(-c3ccc(C)cc3)n2)ccc1OC(C)=O`: the IC50 in experiment [1] was determined as 0.87 µM; in experiment [2], 0.98 µM; in experiment [3], 15 µM; in experiment [4], 14.1 µM; in experiment [5], 15.5 µM; in experiment [6] it was 15.3 µM.

In the case of `CS(=O)(=O)c1ccc(-c2nc(SCCOC(=O)/C=C/c3ccc(O)c(O)c3)nn2-c2ccccc2)cc1`, the IC50 amounted to 0.67 µM in experiment [1]; 0.85 µM in experiment [2]; 13.8 µM in experiment [3]; 14.8 µM in experiment [4]; 14.6 µM in experiment [5]; 15 µM in experiment [6].

In the case of `CC(=O)Oc1ccc(/C=C/C(=O)OCCSc2nc(-c3ccc(S(N)(=O)=O)cc3)n(-c3ccc(Br)cc3)n2)cc1OC(C)=O`, the IC50 came to 0.31 µM in experiment [1] and 1.05 µM in experiment [2].

Turning to `CC(=O)Oc1ccc(/C=C/C(=O)OCCCSc2nc(-c3ccc(S(N)(=O)=O)cc3)n(-c3ccccc3)n2)cc1OC(C)=O`, the IC50 was 0.91 µM in experiment [1] and 1.07 µM in experiment [2].

Consider `CC(=O)Oc1ccc(/C=C/C(=O)NCCSc2nc(-c3ccc(S(C)(=O)=O)cc3)n(-c3ccc(F)cc3)n2)cc1OC(C)=O`, for which the IC50 stood at 0.16 µM in experiment [1]; 0.95 µM in experiment [2]; 17 µM in experiment [3]; 15.1 µM in experiment [4]; 18 µM in experiment [5]; 14.6 µM in experiment [6].

Consider `CC(=O)Oc1ccc(/C=C/C(=O)NCCCSc2nc(-c3ccc(S(C)(=O)=O)cc3)n(-c3ccc(Br)cc3)n2)cc1OC(C)=O`, for which the IC50 in experiment [1] is 0.24 µM; in experiment [2] it was 0.99 µM; in experiment [3], 23.3 µM; in experiment [4], 26.1 µM; in experiment [5], 23.9 µM; in experiment [6], 16.4 µM.

For `COc1cc(/C=C/C(=O)OCCSc2nc(-c3ccc(S(C)(=O)=O)cc3)n(-c3ccc(Br)cc3)n2)ccc1OC(C)=O`, the IC50 amounted to 0.29 µM in experiment [1]; 0.94 µM in experiment [2]; 11.1 µM in experiment [3]; 12.1 µM in experiment [4]; 13.1 µM in experiment [5]; 12.4 µM in experiment [6].

Take `COc1cc(/C=C/C(=O)OCCSc2nc(-c3ccc(S(C)(=O)=O)cc3)n(-c3ccc(C(F)(F)F)cc3)n2)ccc1OC(C)=O`: the IC50 in experiment [1] amounted to 0.23 µM; in experiment [2] it was 0.92 µM; in experiment [3], 9.65 µM; in experiment [4], 10.8 µM; in experiment [5], 9.81 µM; in experiment [6], 10.5 µM.

Regarding `CC(=O)Oc1ccc(/C=C/C(=O)OCCSc2nc(-c3ccc(S(C)(=O)=O)cc3)n(-c3ccc(F)cc3)n2)cc1OC(C)=O`, the IC50 in experiment [1] turned out to be 0.18 µM; in experiment [2], 1.05 µM; in experiment [3] it was 11.8 µM; in experiment [4], 12.8 µM; in experiment [5] it was 15.7 µM; in experiment [6] it was 14.2 µM.

Consider `CC(=O)Oc1ccc(/C=C/C(=O)OCCSc2nc(-c3ccc(S(C)(=O)=O)cc3)n(-c3ccc(C(F)(F)F)cc3)n2)cc1OC(C)=O`, for which the IC50 in experiment [1] was found to be 0.19 µM; in experiment [2], 1.06 µM; in experiment [3], 10.2 µM; in experiment [4] it was 11.3 µM; in experiment [5] it was 14.5 µM; in experiment [6], 11.5 µM.

In the case of `CC(=O)Oc1ccc(/C=C/C(=O)OCCSc2nc(-c3ccc(S(C)(=O)=O)cc3)n(-c3ccccc3)n2)cc1OC(C)=O`, the IC50 in experiment [1] was determined as 0.92 µM; in experiment [2], 1.21 µM.

Turning to `NS(=O)(=O)c1ccc(-c2nc(SCCOC(=O)/C=C/c3ccccc3)nn2-c2ccc(Br)cc2)cc1`, the IC50 in experiment [1] was 0.67 µM; in experiment [2], 1.28 µM; in experiment [3], 19.7 µM; in experiment [4] it was 20.9 µM; in experiment [5], 20.1 µM; in experiment [6] it was 21.2 µM.

As for `CC(=O)Oc1ccc(/C=C/C(=O)NCCCSc2nc(-c3ccc(S(N)(=O)=O)cc3)n(-c3ccccc3)n2)cc1OC(C)=O`, the IC50 in experiment [1] was 0.63 µM; in experiment [2], 0.97 µM; in experiment [3], 32.7 µM; in experiment [4], 31 µM; in experiment [5], 35.2 µM; in experiment [6], 29.1 µM.

Consider `O=C(O)/C=C/c1ccc(O)c(O)c1` [CAFFEIC ACID], for which the IC50 in experiment [3], in experiment [4], in experiment [5] and in experiment [6] was more than 100 µM in each case.

`NS(=O)(=O)c1ccc(-c2nc(SCCOC(=O)/C=C/c3ccc(O)c(O)c3)nn2-c2ccccc2)cc1`: the IC50 in experiment [1] turned out to be 0.62 µM; in experiment [2], 0.8 µM; in experiment [3], 14.1 µM; in experiment [4], 15 µM; in experiment [5] it was 15 µM; in experiment [6], 15 µM.

In the case of `CC(=O)Oc1ccc(/C=C/C(=O)OCCSc2nc(-c3ccc(S(N)(=O)=O)cc3)n(-c3ccccc3)n2)cc1OC(C)=O`, the IC50 in experiment [1] was 0.85 µM; in experiment [2], 1.11 µM.

For the molecule `CC(=O)Oc1ccc(/C=C/C(=O)OCCCSc2nc(-c3ccc(S(N)(=O)=O)cc3)n(-c3ccc(F)cc3)n2)cc1OC(C)=O`, the IC50 was determined as 0.36 µM in experiment [1]; 1.03 µM in experiment [2]; 9.92 µM in experiment [3]; 11.5 µM in experiment [4]; 10.5 µM in experiment [5]; 10.9 µM in experiment [6].

`CC(=O)Oc1ccc(/C=C/C(=O)OCCCSc2nc(-c3ccc(S(C)(=O)=O)cc3)n(-c3ccc(Br)cc3)n2)cc1OC(C)=O`: the IC50 was determined as 0.29 µM in experiment [1]; 0.99 µM in experiment [2]; 12.9 µM in experiment [3]; 11.7 µM in experiment [4]; 14.9 µM in experiment [5]; 12.8 µM in experiment [6].

Take `CC(=O)Oc1ccc(/C=C/C(=O)OCCSc2nc(-c3ccc(S(N)(=O)=O)cc3)n(-c3ccc(F)cc3)n2)cc1OC(C)=O`: the IC50 in experiment [1] worked out at 0.39 µM; in experiment [2], 1.06 µM; in experiment [3], 12 µM; in experiment [4] it was 11 µM; in experiment [5], 9.84 µM; in experiment [6] it was 11 µM.

Regarding `CC(=O)Oc1ccc(/C=C/C(=O)NCCCSc2nc(-c3ccc(S(C)(=O)=O)cc3)n(-c3ccc(F)cc3)n2)cc1OC(C)=O`, the IC50 was 0.17 µM in experiment [1]; 0.98 µM in experiment [2]; 21.8 µM in experiment [3]; 20.8 µM in experiment [4]; 17.6 µM in experiment [5]; 15.2 µM in experiment [6].

Turning to `NS(=O)(=O)c1ccc(-c2nc(SCCCOC(=O)/C=C/c3ccc(O)c(O)c3)nn2-c2ccccc2)cc1`, the IC50 in experiment [1] is 0.64 µM; in experiment [2] it was 0.77 µM.

For `COc1cc(/C=C/C(=O)OCCSc2nc(-c3ccc(S(C)(=O)=O)cc3)n(-c3ccccc3)n2)ccc1OC(C)=O`, the figures for the IC50 in experiment [1] and in experiment [2] were 0.62 µM and 0.96 µM, respectively.

As to `COc1cc(/C=C/C(=O)OCCSc2nc(-c3ccc(S(C)(=O)=O)cc3)n(-c3ccccc3)n2)ccc1O`, the IC50 in experiment [1] turned out to be 0.58 µM; in experiment [2], 0.84 µM.

For `O=C(/C=C/c1ccc(O)c(O)c1)OCCc1ccccc1` [CAFFEIC ACID PHENETHYL ESTER], the IC50 in experiment [3] came to 9.72 µM; in experiment [4] it was 11.3 µM; in experiment [5], 10.2 µM; in experiment [6], 10.7 µM.
